# STEP inh = STEP (human) phosphatase inhibition | actives 0.25% (n = 360,000) | recombinant STEP, OMFP fluorogenic substrate, fluorescence | P54829 | inhibition, % at 20 µM;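 active = inhibition at 20 µM, scaled per plate between control wells, above about 37%, limit read from the data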;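 also: 0% = DMSO with enzyme and substrate and 100% = substrate only without enzyme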
#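 Measure: Control-normalized % inhibition with plate pattern correction | Test system: STEP phosphatase, cell-free reaction | Medium: pH 6.0 Bis-Tris with DTT and Tween 20 | Technique: Fluorescence, 480/540 nm | Times: Reaction 20 min, ambient temperature | Doses: Single compound dose of 20 µM, 1% DMSO final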
# Scp-1 inhibitor = Scp-1 (human) phosphatase inhibition; Recombinant Scp1, phosphopeptide, malachite green phosphate absorbance; inhibition, % at 20 µM; actives 0.88% (n = 340,000); AID 493091;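 active = inhibition above about 50% at 20 µM, limit read from the data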;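 also: plate controls were DMSO wells with enzyme for no effect and wells lacking enzyme for full effect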
# Target sequence (Q9GZU7 76-261 limits assumed): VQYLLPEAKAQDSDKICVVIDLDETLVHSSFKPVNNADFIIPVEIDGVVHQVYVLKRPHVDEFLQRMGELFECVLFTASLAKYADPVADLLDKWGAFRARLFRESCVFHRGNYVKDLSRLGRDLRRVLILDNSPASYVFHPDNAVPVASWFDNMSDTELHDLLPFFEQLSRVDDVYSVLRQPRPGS
#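 Test system – truncated SCP-1 phosphatase (76-261aa) · Reagent – Phosphorylated 17-residue peptide substrate · Incubation – 45 min room-temperature reaction, 5 min colour, 30 min stabiliser · Detection – colorimetric phosphate reagent with accelerator and stabiliser, absorbance at 630 nm · Measure – % inhibition at 20 µM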
# SUMO1 PPI mod = alters human SUMO1 binding to SIM partners | P63165 | inhibition, % at 20 µM | actives 0.33% (n = 360,000) | SUMO1 binding to a labelled peptide, TR-FRET, 1 h; in the data active = inhibition above about 37%
# Target sequence (P63165 whole entry, looked up): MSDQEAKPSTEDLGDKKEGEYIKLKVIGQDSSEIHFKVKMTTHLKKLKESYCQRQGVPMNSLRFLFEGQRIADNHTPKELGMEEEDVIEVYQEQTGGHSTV
# DNMT1 inh = DNMT1 (human) enzyme inhibition; P26358; DNMT1 molecular beacon, Hinp1I cleavage, fluorescence; inhibition (reported as % activation of signal), % at 10 µM; actives 0.83% (n = 360,000); AID 588458; in the data active = inhibition above about 50%
# LMPTP inh = blocks human LMPTP phosphatase | recombinant LMPTP-A, OMFP fluorogenic substrate, fluorescence intensity | actives 0.22% (n = 360,000) | inhibition, % at 20 µM;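 active = compounds that cut the enzyme signal by at least half of the control window in the single-dose screen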;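 also: plate controls were DMSO wells with enzyme plus substrate for no effect and substrate without enzyme for full effect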
# Target sequence (P24666 whole entry, looked up): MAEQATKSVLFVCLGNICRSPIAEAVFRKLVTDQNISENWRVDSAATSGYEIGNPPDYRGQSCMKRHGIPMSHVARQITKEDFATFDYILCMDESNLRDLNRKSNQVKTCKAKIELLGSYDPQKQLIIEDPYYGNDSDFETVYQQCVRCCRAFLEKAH
#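 Test system: LMPTP-A phosphatase enzyme; input: 0.625 nM LMPTP-A final; reagent: OMFP substrate, 400 µM final; compound dosing: 20 µM single dose, 3% DMSO; incubation: 50 min dark incubation at room temperature; measured by: endpoint fluorescence intensity from OMFP dephosphorylation; measure: % inhibition relative to no-enzyme and uninhibited control wells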
# Scp1 confirm = confirmation of human Scp-1 phosphatase inhibitors; shares compounds with Scp-1 inhibitor; recombinant SCP-1 catalytic domain, phosphate release, malachite green absorbance; inhibition, % at 20 µM; actives 61% (n = 2,500);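 also: plate controls were DMSO with enzyme for no effect and buffer wells lacking enzyme for full effect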
# Scp-1 MG ctr = colorimetric interference in Scp-1 counter-screen. shares compounds with Scp-1 inhibitor. Colorimetric interference counterscreen, malachite green absorbance 630 nm. apparent inhibition (interference), % at 20 µM. 2,500 tested, under 10 active;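 also: compounds added after enzyme reaction finished so only phosphate colour detection is probed; plate controls were DMSO wells with completed Scp-1 reaction for no effect and substrate wells lacking enzyme for full effect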
# Scp-1 Tm shift = validation of human Scp-1 inhibitors by thermal shift binding. actives 25% (n = 1,500). shares compounds with Scp-1 inhibitor. thermal shift relative to vanadate control, % at 40 µM. AID 540329. Recombinant SCP1, Sypro Orange thermal shift Tm;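 active = substances whose mean melting-temperature shift, as a percentage of the reference inhibitor's shift, reaches about 5.3%, limit read from the data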;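 also: 0% = Tm of DMSO wells and 100% = Tm with sodium orthovanadate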
# DNMT1 confirm = DNMT1 inhibition confirmation, single concentration. shares compounds with DNMT1 inh. DNMT1 molecular beacon HinP1I cleavage, fluorescence. inhibition, % at 10 µM. actives 8% (n = 2,300). AID 602385;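 active = average inhibition of at least 30% in the single-concentration confirmation test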
# DNMT1 interf = beacon fluorescence artifact counter-screen; shares compounds with DNMT1 inh; DNMT1 molecular beacon spectral interference counterscreen, fluorescence 485/520; activation (fluorescence interference), % at 10 µM; actives 1% (n = 2,300);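 active = activation of at least 30% at 10 µM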;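 also: DNMT1 catalytic domain with a HinP1I cleavage step and a FAM/dabcyl DNA beacon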
# The depositor's hits bear a star; · = not tested or not shown. An excerpt weighted towards active compounds, which were near 1.7% of everything screened.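 The calls were made as follows, unless noted: active = inhibition of at least 30% at 20 µM; inactive = the rest.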
SMILES,STEP inh,Scp-1 inhibitor,SUMO1 PPI mod,DNMT1 inh,LMPTP inh,Scp1 confirm,Scp-1 MG ctr,Scp-1 Tm shift,DNMT1 confirm,DNMT1 interf
Cc1sc2ncnc(SCC(=O)NC(=O)NCc3ccco3)c2c1C,8.2,57.3*,3.8,69.3*,13.0,49.1*,-12.3,-7.0,2.4,2.2
C=CCN(CC=C)Cc1cc(=O)oc2ccc3ccccc3c12,3.0,·,-9.8,1.2,3.6,·,·,·,·,·
O=C(Nc1ccc2c(c1)OCCO2)C1c2ccccc2OCC(=O)N1C1CC1 (stereo unspecified),·,·,0.1,·,-1.9,·,·,·,·,·
COc1ccc(C(=O)N/N=C/c2ccc(OC(=O)c3cccc4ccccc34)c([N+](=O)[O-])c2)cc1,7.4,91.8*,-15.8,53.1*,7.0,65.1*,-24.7,6.6*,5.0,0.0
C=CCn1c(COc2ccc(F)cc2)nnc1SCC(=O)NC(=O)NCc1ccco1,3.9,61.0*,3.5,74.0*,15.5,56.0*,-9.5,-15.7,6.9,3.0
O=C(COC(=O)c1cccc(Br)c1)NCc1ccco1,0.9,55.5*,7.0,87.3*,12.9,53.2*,-13.4,0.9,2.0,4.3
O=C(NCc1ccccc1)c1cc(C2COCCN2C(=O)c2cccs2)on1 (stereo unspecified),-0.4,·,-3.4,-4.8,-2.4,·,·,·,·,·
O=C(Nc1ccccc1C(F)(F)F)NC1(C(=O)N2CCOCC2)CCCCC1,28.1,74.8*,42.1*,94.6*,60.7*,55.3*,-22.5,12.1*,9.1,-4.2
COc1ccc(S(=O)(=O)N2Cc3ccccc3CC2C(=O)O)cc1 (stereo unspecified),3.9,74.6*,19.0,60.4*,0.4,64.5*,-15.1,0.5,0.5,-1.5
Cc1ccc(NC(=O)CN2C(=O)N/C(=C/c3cc(C)n(-c4ccc(C(=O)O)cc4)c3C)C2=O)cc1,9.9,62.8*,-3.2,66.6*,1.2,54.1*,-23.2,3.1,28.9,4.7
CN(Cc1cccc(F)c1)C(=O)C1CC(=O)N(Cc2ccco2)C1 (stereo unspecified),-2.6,·,-6.4,4.0,-0.8,·,·,·,·,·
O=C(NC1CC1)C1CCN(S(=O)(=O)c2cc([N+](=O)[O-])ccc2Cl)CC1,0.3,75.7*,-11.5,89.7*,43.2,68.9*,-11.4,11.4*,6.0,-1.8
CC(C)(C)OC1NS(=O)(=O)OCC1NCOC(Cl)(Cl)Cl (stereo unspecified),0.8,-1.3,-2.9,0.6,-0.2,·,·,·,·,·
O=C(COc1cccc([N+](=O)[O-])c1)N/N=C/c1ccco1,14.4,62.7*,-14.1,58.7*,18.2,45.0*,-11.2,-13.3,0.3,1.7
Cc1cccc(N2CC(C(=O)Nc3ccccc3N3CCOCC3)CC2=O)c1C (stereo unspecified),-1.7,-2.7,-3.8,-2.4,1.0,·,·,·,·,·
NS(=O)(=O)c1ccc(NC(=O)C2Cc3ccccc3CN2C(=O)c2ccco2)cc1 (stereo unspecified),2.9,60.9*,13.6,59.2*,14.5,66.3*,-7.1,7.9*,4.9,2.9
NC(=O)OCC(O)COc1ccc(Cl)cc1 (stereo unspecified),-2.5,-0.7,-0.3,-0.8,-0.8,·,·,·,·,·
Cc1ccc(NC(=O)CN2C(=O)N/C(=C/c3ccco3)C2=O)cc1,5.0,76.5*,-3.6,85.2*,45.3,18.0,-19.5,·,2.2,-2.1
O=C(NCc1ccco1)c1c2c(nc3ccccc13)CCC2,1.6,66.4*,11.5,84.0*,28.1,51.3*,-17.8,8.3*,3.4,3.0
Cc1ccc2nc(NC(=O)c3ccc(-c4nc5ccccc5s4)s3)sc2c1,37.1,97.5*,44.3*,78.2*,43.9,82.5*,-8.7,4.6,1.4,-6.7
CCc1ccc(OCC(=O)N/N=C\c2ccco2)c([N+](=O)[O-])c1,7.3,79.6*,-10.2,81.2*,9.9,47.2*,-19.9,1.9,8.1,6.2
Cn1c(=O)c(=O)n(C)c2cc(S(=O)(=O)N3CCCC3C(=O)Nc3ccccc3F)ccc21 (stereo unspecified),0.3,-0.4,-1.5,-0.2,-0.4,-7.1,-6.5,·,·,·
COc1ccccc1N1C(=N)S/C(=C\c2ccc(-c3ccccc3C(=O)O)o2)C1=O,9.4,61.6*,25.2,73.4*,4.6,48.6*,-9.8,8.3*,4.9,2.7
Cc1ccccc1OCC(=O)Nc1ccc(N2CCOCC2)cc1N1CCOCC1,2.1,-5.0,2.4,-6.2,0.3,·,·,·,·,·
Cc1nc(SCC(=O)NCc2ccco2)c2c(C)c(C)sc2n1,2.7,-0.7,-1.4,0.0,-1.0,·,·,·,·,·
SMILES,STEP inh,Scp-1 inhibitor,SUMO1 PPI mod,DNMT1 inh,LMPTP inh,Scp1 confirm,Scp-1 MG ctr,Scp-1 Tm shift,DNMT1 confirm,DNMT1 interf
O=C(CSc1nc2cc(Cl)ccc2s1)NC(=O)NCc1ccco1,2.3,79.5*,0.6,53.8*,4.2,53.2*,-7.9,3.3,6.5,2.8
COc1ccc(C(C(=O)NC2CCCCC2)N(Cc2ccco2)C(=O)c2snc(C(N)=O)c2N)cc1 (stereo unspecified),4.0,5.1,-2.3,0.1,0.6,·,·,·,·,·
COc1ccc2cc3c(N)nn(C(=O)c4ccc(Cl)c([N+](=O)[O-])c4)c3nc2c1,89.1*,93.7*,0.2,83.2*,65.1*,73.6*,-17.2,8.2*,9.3,-8.3
CCN1C(=O)[C@@H]2[C@@H](c3ccc(-c4ccc(Cl)c(Cl)c4)c(OC)c3)N3CCCC[C@@]3(C(=O)OC)[C@@H]2C1=O,3.1,-5.6,-2.5,1.0,3.3,·,·,·,·,·
O=C(N=Nc1c(O)[nH]c2ccc([N+](=O)[O-])cc12)c1cc(-c2ccccc2Cl)nc2ccccc12,85.2*,94.8*,21.0,95.2*,79.8*,77.3*,-8.2,8.8*,-1.6,-19.5
Cc1c(Cl)cc(C(C)C)c(O)c1CN1CCOCC1,3.5,6.8,0.6,-2.7,0.6,·,·,·,·,·
Cc1ccc(S(=O)(=O)/N=C2/NC(=O)/C(=C/c3ccc(Br)o3)S2)cc1,7.5,56.2*,26.7,84.6*,2.7,54.1*,-28.0,13.5*,8.2,-1.2
O=C1CCC(c2ccccc2)N1c1ccccc1 (stereo unspecified),-3.4,-1.8,-0.8,3.4,-0.8,·,·,·,·,·

# Assay outcomes from PubChem.
